In article PMC3304101 (Journal of Medicinal Chemistry, 2010):
Where a name gives a salt, the structure may show the parent alone. Read-outs that look alike come from different tables or passages of the source. One block for each molecule: values may come before it.

Experiments:
[1] = cited from earlier work
[2] = Hydrolysis in pH 6.0 uptake buffer; format: physicochemical; conditions: 37 °C, * no area decrease detected in HPLC after 2 h, ** less than 5% decrease after 2 h
[3] = Hydrolysis in pH 7.4 phosphate buffer; format: physicochemical
Outline: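 Test compound (200 mM DMSO stock) in 10 mM phosphate buffer, pH 7.4, at 37 °C. Sampled at 0, 5, 10, 30, 60 and 120 min, quenched in 0.1% TFA, HPLC. Pseudo-first-order k from ln(remaining) vs time; t1/2=0.693/k; triplicate.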

HeLa cell homogenates = test: Hydrolysis in HeLa cell homogenates; format: in vitro ADME; conditions: 500 μg/mL protein, 37 °C; * no area decrease detected in HPLC after 2 h
Caco-2 cell homogenates = test: Hydrolysis in Caco-2 cell homogenates; format: in vitro ADME; conditions: 500 μg/mL protein, 37 °C; * no area decrease detected in HPLC after 2 h
HeLa/hPEPT1 cells = test: Direct uptake in HeLa/hPEPT1 cells; format: cell-based, human; conditions: for remaining in donor solution after 1 h: direct uptake study, HeLa/hPEPT1 and normal HeLa cells
Outline: (§1)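 HeLa cells grown 5 days in 12-well plates; the hPEPT1 set was infected with hPEPT1 adenovirus 3 days before, and uninfected HeLa served as control. After a wash and 15 min preincubation in uptake buffer (pH 6.0, MES) at 37 °C, cells took 1 mM test compound for 60 min at 37 °C. Then washed ice-cold, sonicated, TFA-precipitated (7% final), HPLC; protein measured by DC assay; triplicate.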

rat jejunum = test: In situ single-pass rat jejunum perfusion; format: in vivo; conditions: 0.1 mM, pH 6.5, compared to co-perfused metoprolol; result in words (Figure 3)
Outline: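 Male Wistar rats, 250–280 g, fasted 12–18 h, anesthetized i.m. with ketamine-xylazine; ~10 cm jejunal segment cannulated in situ at 37 °C. Perfused at 0.2 mL/min with pH 6.5 MES buffer containing 0.1 mM test compound, 0.4 mg/mL metoprolol and phenol red. Samples every 10 min for 1 h after 1 h steady state; HPLC. […], outlet corrected by phenol red; n=4.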

hPEPT1 = biological target: T1, hPEPT1 (Homo sapiens, UniProt P46059); test: [3H]Gly-Sar uptake inhibition in HeLa/hPEPT1 cells; format: cell-based
T1 sequence (P46059 1-708): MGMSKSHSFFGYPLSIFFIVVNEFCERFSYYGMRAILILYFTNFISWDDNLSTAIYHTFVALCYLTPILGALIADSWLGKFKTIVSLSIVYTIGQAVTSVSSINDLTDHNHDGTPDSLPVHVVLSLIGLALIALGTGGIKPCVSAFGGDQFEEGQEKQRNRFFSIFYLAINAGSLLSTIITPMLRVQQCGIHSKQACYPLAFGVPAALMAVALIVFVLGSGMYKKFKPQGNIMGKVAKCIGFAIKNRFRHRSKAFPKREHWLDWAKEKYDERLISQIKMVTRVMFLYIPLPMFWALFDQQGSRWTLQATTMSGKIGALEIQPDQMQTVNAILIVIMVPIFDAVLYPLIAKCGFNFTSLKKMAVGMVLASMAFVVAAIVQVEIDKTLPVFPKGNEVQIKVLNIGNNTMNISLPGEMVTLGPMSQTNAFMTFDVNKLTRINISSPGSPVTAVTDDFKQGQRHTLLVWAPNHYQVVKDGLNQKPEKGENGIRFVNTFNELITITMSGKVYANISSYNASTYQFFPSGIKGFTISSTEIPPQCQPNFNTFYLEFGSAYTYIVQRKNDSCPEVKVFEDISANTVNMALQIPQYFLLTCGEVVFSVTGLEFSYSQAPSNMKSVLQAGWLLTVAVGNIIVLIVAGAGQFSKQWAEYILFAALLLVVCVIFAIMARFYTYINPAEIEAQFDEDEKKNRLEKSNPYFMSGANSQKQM
Outline: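 HeLa cells infected with hPEPT1 adenovirus 3 days before assay. Incubated 30 min at 37 °C in pH 6.0 MES uptake buffer with 10 μM Gly-Sar (0.1 μM [3H]) plus 0.05–5 mM test compound. Washed three times ice-cold, lysed in 0.1% SDS, scintillation counted. IC50 by nonlinear fitting; n=4.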

HeLa cells = test: Direct uptake in normal HeLa cells; format: cell-based; conditions: 1 mM test compound, pH 6.0, 60 min
Outline: as §1

Caco-2 monolayers = test: Caco-2 monolayer permeability study; format: in vitro ADME; conditions: for Apparent apical-to-basolateral permeability coefficient (Papp): 200 μM, apical pH 6.0, basolateral pH 7.5, result in words (Figure 1)
Outline: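 Caco-2 cells grown on collagen-coated 3.0 μm-pore transwell inserts and used 22–23 days post-seeding; TEER checked before and after. After 15 min preincubation at 37 °C, apical MES buffer (pH 6.0) replaced with 200 μM test compound, basolateral HEPES buffer (pH 7.5). Basolateral aliquots taken at set intervals and replaced with fresh buffer; HPLC. Papp=(1/C0A)(dQ/dt), steady-state rate; triplicate.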

[4] = substrate: CC(C)[C@H](N)C(=O)OCCOCn1cnc2c(=O)[nH]c(N)nc21; test: hVACVase-mediated hydrolysis; format: biochemical, human; conditions: other: recombinant hVACVase, 50 mM HEPES pH 7.4, 37 °C
[5] = substrate: CC(C)[C@H](N)C(=O)OCc1cccc(NC(=N)N)c1; test: hVACVase-mediated hydrolysis; format: biochemical, human; conditions: other: recombinant hVACVase, 50 mM HEPES pH 7.4, 37 °C
[6] = substrate: CC[C@H](C)[C@H](N)C(=O)OCc1cccc(N=C(N)N)c1; test: hVACVase-mediated hydrolysis; format: biochemical, human; conditions: other: recombinant hVACVase, 50 mM HEPES pH 7.4, 37 °C
[7] = substrate: NC(N)=Nc1cccc(COC(=O)[C@@H](N)Cc2ccccc2)c1; test: hVACVase-mediated hydrolysis; format: biochemical, human; conditions: other: recombinant hVACVase, 50 mM HEPES pH 7.4, 37 °C

Molecule: CC(C)[C@H](N)C(=O)OCC(CO)OCn1cnc2c(=O)nc(N)[nH]c21 (stereo partly drawn) [valganciclovir]
oral bioavailability [1]: more than 50%

Molecule: CC1CNc2c(cccc2S(=O)(=O)N[C@@H](CCCNC(=N)N)C(=O)N2CC[C@@H](C)C[C@@H]2C(=O)O)C1 (stereo partly drawn) [argatroban]
oral bioavailability ([1]; in vivo, po): low oral bioavailability

Molecule: CC(=O)N[C@H]1[C@H]([C@H](O)[C@H](O)CO)OC(C(=O)O)=C[C@@H]1N=C(N)N [zanamivir]
oral bioavailability ([1]; result in words): low oral bioavailability

Molecule: CC(C)[C@H](N)C(=O)OCc1ccccc1 [Val-OBz, L-valine benzyl ester hydrochloride]
IC50 (hPEPT1): 0.39 ± 0.04 mM

B1: hVACVase (Homo sapiens) (protein)
chain: SVTSAKVAVNGVQLHYQQTGEGDHAVLLLPGMLGSGETDFGPQLKNLNKKLFTVVAWDPRGYGHSRPPDRDFPADFFERDAKDAVDLMKALKFKKVSLLGWSDGGITALIAAAKYPSYIHKMVIWGANAYVTDEDSMIYEGIRDVSKWSERTRKPLEALYGYDYFARTCEKWVDGIRQFKHLPDGNICRHLLPRVQCPALIVHGEKDPLVPRFHADFIHKHVKGSRLHLMPEGKHNLHLRFADEFNKLAEDFLQ
Km [4]: 68 ± 4 µM
Vmax [4]: 120 µmol/min/mg
kcat [4]: 58 ± 1 s⁻¹
kcat/Km [4]: 850000 ± 66000 M⁻¹ s⁻¹
Km [5]: 46 ± 5 µM
Vmax [5]: 321 µmol/min/mg
kcat [5]: 154 ± 4 s⁻¹
kcat/Km [5]: 3.37e+06 ± 460000 M⁻¹ s⁻¹
Km [6]: 9.0 ± 1.2 µM
Vmax [6]: 30 µmol/min/mg
kcat [6]: 14 ± 1 s⁻¹
kcat/Km [6]: 1.58e+06 ± 260000 M⁻¹ s⁻¹
Km [7]: 207 ± 16 µM
Vmax [7]: 718 µmol/min/mg
kcat [7]: 345 ± 8 s⁻¹
kcat/Km [7]: 1.66e+06 ± 160000 M⁻¹ s⁻¹

More lines, main results first:

Half-lives, pH 6 buffer [2]: stable ^*
Half-lives, pH 7.4 buffer ([3]; 10 mM phosphate buffer pH 7.4, 37 °C, * no area decrease detected in HPLC after 2 h): stable ^*
Half-lives, HeLa cell homogenates (HeLa cell homogenates): stable ^*
Half-lives, Caco-2 cell homogenates (Caco-2 cell homogenates): stable ^*
remaining in donor solution after 1 h (HeLa/hPEPT1 cells): > 95%
Effective permeability (Peff), rat jejunum (rat jejunum): very low
Molecule: N=C(N)Nc1cccc(CO)c1 [3-HPG, [3-(hydroxymethyl)phenyl]guanidine]

IC50 (hPEPT1): 1.05 ± 0.13 mM
Molecule: CC[C@H](C)[C@H](N)C(=O)OCc1ccccc1 [Ile-OBz, L-Isoleucine benzyl ester 4-toluenesulfonate salt]

IC50 (hPEPT1): > 3 mM
Molecule: N[C@@H](Cc1ccccc1)C(=O)OCc1ccccc1 [Phe-OBz, L-phenylalanine benzyl ester hydrochloride]

Half-lives, pH 6 buffer [2]: stable ^*
half-life at 200 µM ([3]; phosphate buffer, pH 7.4): 13.8 ± 0.417 h
remaining in donor solution after 1 h (HeLa/hPEPT1 cells): > 95%
Molecule: CC(C)[C@H](N)C(=O)OCCOCn1cnc2c(=O)nc(N)[nH]c21 [valacyclovir]
hPEPT1/control (HeLa/hPEPT1 cells; ratio of uptake in HeLa/hPEPT1 cells to uptake in normal HeLa cells (fold)): > 25
uptake, HeLa cells (HeLa cells): < 0.2 nmol/mg in 60 min
oral bioavailability [1]: more than 50%

Half-lives, pH 6 buffer [2]: stable ^**
remaining in donor solution after 1 h (HeLa/hPEPT1 cells): > 80%
Molecule: NC(N)=Nc1cccc(COC(=O)[C@@H](N)Cc2ccccc2)c1 [Phe-3-HPG, L-Phenylalnine [3-[(aminoiminomethyl)amino]phenyl]methyl ester]
Apparent apical-to-basolateral permeability coefficient (Papp) (Caco-2 monolayers): didn’t show significantly different permeability than 3-HPG

Apparent apical-to-basolateral permeability coefficient (Papp) (Caco-2 monolayers): no transport
Stability in apical side during Caco-2 permeability study (Caco-2 monolayers; percentage of ester form in donor solution at 120 min): 98.8 ± 0.1%
Molecule: D-Valine [3-[(aminoiminomethyl)amino]phenyl]methyl ester [D-Val-3-HPG]
